Reference: ChEMBL document CHEMBL1177638, “Synthesis of pyrrolo[3,2-h]quinolinones with good photochemotherapeutic activity and no DNA damage” (Bioorg Med Chem, 2010)
Active and inactive are the calls of the source. The calls are words filed in the database; no cut-off is given here.

Experiments:
Jurkat [1] = test: Induction of apoptosis in human Jurkat cells assessed as lysosomal dysfunction at 2.5 uM after 2 hrs post-irradiation with 2.5 J/cm'2 using acridine orange dye by flow cytometry; type: functional
How it was run: (§1)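 Jurkat cells were irradiated (2.5 J/cm² UV-A) with the compound and collected 2 or 4 h later. They were resuspended in RPMI-1640 containing acridine orange 1 µM. Intact-lysosome cells were scored by red fluorescence on flow cytometry. Values are means ± SD of at least three independent experiments.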

[2] = Phototoxicity against human sNCTC-2544 cells irradiated with 3.75 J/cm'2 after 72 hrs by MTT assay; type: functional, cell-based; conditions: NCTC-2544, light or radiation study
How it was run: (§2)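 Cells were seeded at 8 × 10³ and preincubated 18 h at 37 °C, 5% CO₂. Jurkat and K-562 grew in RPMI-1640, MCF-7 and NCTC-2544 in DMEM, and LoVo in Ham's F12, all with 10% FBS plus penicillin and streptomycin. Compounds in DMSO were diluted in HBSS, pH 7.2 (range 20–0.31; DMSO ≤1%) and applied 30 min at 37 °C. Wells were then UV-A irradiated (365 nm; 2.5 or 3.75 J/cm²), medium was replaced, and MTT was read after 72 h.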

LoVo [3] = test: Phototoxicity against human LoVo cells irradiated with 2.5 J/cm'2 after 72 hrs by MTT assay; type: functional, cell-based; conditions: light or radiation study; how it was run: as §2
MCF7 [4] = test: Phototoxicity against human MCF7 cells irradiated with 2.5 J/cm'2 after 72 hrs by MTT assay; type: functional, cell-based; conditions: MCF7, light or radiation study; how it was run: as §2
K562 [5] = test: Phototoxicity against human K562 cells irradiated with 2.5 J/cm'2 after 72 hrs by MTT assay; type: functional, cell-based; conditions: K562, light or radiation study; how it was run: as §2
Jurkat [6] = test: Induction of lipid peroxidation in human Jurkat cells irradiated with 2.5 J/cm'2 assessed as increase in malondialdehyde production after 24 hrs by TBARS assay relative to untreated control; type: functional, cell-based
How it was run: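 Jurkat cells (500,000) were irradiated (2.5 J/cm²) with compound present and incubated 24 h. Supernatant was kept with BHT, and cells were lysed in 1% SDS, with protein measured by the Peterson method. Malondialdehyde was measured by thiobarbituric acid reaction (fluorescence, 553 nm) against a 1,1,3,3-tetraethoxypropane standard curve. Results are given as nmol TBARS normalized to protein.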

Jurkat [7] = test: Cell cycle arrest in human Jurkat cells assessed as accumulation in S phase at 1 uM irradiated with 20 J/cm'2 after 24 hrs by flow cytometry; type: functional
How it was run: (§3)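 Exponentially growing Jurkat cells (5 × 10⁵) were irradiated with compound present. Drug was removed, and cells were kept 24 h in RPMI-1640, fixed in ice-cold 70% ethanol, and treated overnight with RNAse (10 KU/mL) in PBS. Cells were stained with propidium iodide and run on a flow cytometer, with DNA content reported as the fraction of cells in each cycle phase.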

Jurkat [8] = test: Induction of apoptosis in human Jurkat cells assessed as induction of loss of membrane potential at 2.5 uM after 2 hrs post-irradiation with 20 J/cm'2 using JC1 staining by FACS; type: functional
How it was run: (§4)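 JC-1 probe at 1 µg/mL in HBSS was added to Jurkat cells spun down 2 or 4 h after UV-A irradiation with the compound. Green (FL1) and orange (FL2) fluorescence were read by flow cytometry, ≥10,000 events per sample. Values are means ± SD of at least three independent experiments.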

Jurkat [9] = test: Induction of apoptosis in human Jurkat cells assessed as lysosomal dysfunction at 1 uM after 4 hrs post-irradiation with 2.5 J/cm'2 using acridine orange dye by flow cytometry; type: functional
How it was run: (§5)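 Jurkat cells were irradiated (2.5 J/cm²) with compound present and collected at 2 and 4 h. They were resuspended in RPMI-1640 containing acridine orange, and the percentage of red-fluorescent cells (intact lysosomes) was scored by flow cytometry. Values are mean ± SD of at least three independent experiments.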

[10] = Photodamaging activity to ribonuclease irradiated with 2.5 J/cm'2 UV light assessed as increase in carbonyl content; type: physicochemical
How it was run: (§6)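 BSA or RNase A at 2 mg/mL in phosphate buffer was irradiated with the compound in a quartz cuvette for various times. Carbonyl content was measured spectrophotometrically after 2,4-dinitrophenylhydrazine derivatization.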

K562 [11] = test: Phototoxicity against human K562 cells irradiated with 3.75 J/cm'2 after 72 hrs by MTT assay; type: functional, cell-based; conditions: K562, light or radiation study; how it was run: as §2
MCF7 [12] = test: Phototoxicity against human MCF7 cells irradiated with 3.75 J/cm'2 after 72 hrs by MTT assay; type: functional, cell-based; conditions: MCF7, light or radiation study; how it was run: as §2
Jurkat [13] = test: Induction of apoptosis in human Jurkat cells assessed as increase in mitochondrial ROS production at 2.5 uM after 6 hrs post-irradiation with 2.5 J/cm'2 by FACS analysis; type: functional
How it was run: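 Jurkat cells were collected 6 h after UV-A irradiation (2.5 J/cm²) with the compound and resuspended in HBSS with hydroethidine 2.5 µM or DCFDA 5 µM. They were incubated at 37 °C for 15 or 30 min. Flow cytometry used 488 nm excitation, with emission at 620 nm (HE) or 530 nm (DCF), acquiring ≥10,000 events. Values are means ± SD of three independent experiments.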

[14] = Phototoxicity against human sNCTC-2544 cells irradiated with 2.5 J/cm'2 after 72 hrs by MTT assay; type: functional, cell-based; conditions: NCTC-2544, light or radiation study; how it was run: as §2
Jurkat [15] = test: Induction of apoptosis in human Jurkat cells assessed as lysosomal dysfunction at 1 uM after 2 hrs post-irradiation with 2.5 J/cm'2 using acridine orange dye by flow cytometry; type: functional; how it was run: as §5
Jurkat [16] = test: Cell cycle arrest in human Jurkat cells assessed as accumulation in G2/M phase at 1 uM irradiated with 25 J/cm'2 after 24 hrs by flow cytometry
LoVo [17] = test: Phototoxicity against human LoVo cells irradiated with 3.75 J/cm'2 after 72 hrs by MTT assay; type: functional, cell-based; conditions: light or radiation study; how it was run: as §2
Jurkat [18] = test: Induction of apoptosis in human Jurkat cells assessed as increase in mitochondrial ROS production at 1 uM after 6 hrs post-irradiation with 2.5 J/cm'2 by FACS analysis; type: functional
How it was run: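 Jurkat cells were irradiated (2.5 J/cm²) with compound present and collected 6 h later. They were resuspended in HBSS with hydroethidine and DCFDA (2.5 and 5, respectively) and held at 37 °C for 15 or 30 min. Flow cytometry used 488 nm excitation, reading 620 nm for HE and 530 nm for DCF, with at least 10,000 events. Values are mean ± SD, three independent experiments.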

Jurkat [19] = test: Cell cycle arrest in human Jurkat cells assessed as accumulation in subG1 phase at 1 uM irradiated with 20 J/cm'2 after 24 hrs by flow cytometry; type: functional; how it was run: as §3
Jurkat [20] = test: Phototoxicity against human Jurkat cells irradiated with 2.5 J/cm'2 after 72 hrs by MTT assay; type: functional, cell-based; conditions: light or radiation study; how it was run: as §2
Jurkat [21] = test: Induction of apoptosis in human Jurkat cells assessed as induction of loss of membrane potential at 2.5 uM after 2 hrs post-irradiation with 20 J/cm'2 by flow cytometry; type: functional; how it was run: as §4
Nucleic Acid [22] = test: Binding affinity to salmon testes DNA assessed as intercalation by linear dichroism experiment; type: nucleic-acid assay; conditions: Salmonidae
How it was run: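 Salmon testes DNA was mixed with compound at [Drug]/[DNA] ratios of 0, 0.02 and 0.04 in 10 mM phosphate buffer, pH 7.2. Samples were oriented in a rotating cylindrical flow cuvette (0.14 cm path, 800 rpm), and linear dichroism spectra were recorded over roughly 250–450 nm.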

Jurkat [23] = test: Induction of apoptosis in human Jurkat cells assessed as lysosomal dysfunction at 2.5 uM after 4 hrs post-irradiation with 2.5 J/cm'2 using acridine orange dye by flow cytometry; type: functional; how it was run: as §1
Nucleic Acid [24] = test: Binding affinity to UV irradiated pBR322 assessed as strand break by electrophoresis; type: nucleic-acid assay; conditions: Escherichia coli
How it was run: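 Plasmid irradiated with the compound. Aliquots were then incubated at 37 °C with Fpg or Endo III. Bands were quantified densitometrically and supercoiled (Form I) and open circular (Form II) fractions were calculated.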

Jurkat [25] = test: Induction of apoptosis in human Jurkat cells assessed as induction of loss of membrane potential at 2.5 uM after 4 hrs post-irradiation with 20 J/cm'2 by flow cytometry; type: functional; how it was run: as §4
[26] = Photodamaging activity to bovine serum albumin irradiated with 2.5 J/cm'2 UV light assessed as increase in carbonyl content; type: physicochemical; conditions: cattle; how it was run: as §6
Jurkat [27] = test: Induction of apoptosis in human Jurkat cells assessed as induction of loss of membrane potential at 2.5 uM after 4 hrs post irradiation with 20 J/cm'2 using JC1 staining by FACS; type: functional; how it was run: as §4
Jurkat [28] = test: Cell cycle arrest in human Jurkat cells assessed as accumulation in G1 phase at 1 uM irradiated with 25 J/cm'2 after 24 hrs by flow cytometry

O=c1ccc2ccc3occc3c2o1 [ANGELICIN]
Activity (Jurkat [1]): 15.03%
IC50 [2]: 900 nM
IC50 (LoVo [3]): 3600 nM
IC50 (MCF7 [4]): 4400 nM
IC50 (K562 [5]): 1200 nM
Activity (Jurkat [6]): Dose-dependent effect
Activity (Jurkat [7]): 46.7%
Activity (Jurkat [8]): 98.92%
Activity (Jurkat [9]): 6.63%
Activity [10]: Active
IC50 (K562 [11]): 1000 nM
IC50 (MCF7 [12]): 1500 nM
Activity (Jurkat [13]): 15.82%
IC50 [14]: 4200 nM
Activity (Jurkat [15]): 9.82%
Activity (Jurkat [16]): 10.2%
IC50 (LoVo [17]): 1500 nM
Activity (Jurkat [18]): Active
Activity (Jurkat [19]): 30.8%
IC50 (Jurkat [20]): 1000 nM
Activity (Jurkat [21]): 1.08%
Activity (Nucleic Acid [22]): Active
Activity (Jurkat [23]): 50.85%
Activity (Nucleic Acid [24]): Active
Activity (Jurkat [25]): 41.2%
Activity [26]: Active
Activity (Jurkat [27]): 58.8%
Activity (Jurkat [28]): 12.3%
